Hits are enriched below; roughly 1.4% of the tested compounds scored in any of these assays.
FID counter: counter-screen for HCV NS3 helicase inhibitors: DNA intercalator displacement. DNA fluorescent intercalator displacement, fluorescence. inhibition, % at 7.9 µM. 290,000 compounds, 0.17% hits. AID 1845; in the data active means inhibition above about 37%;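 further: 0% = vehicle and 100% = reference compound; higher means more ethidium bromide displaced from hairpin DNA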
Tn7 DDE FP: inhibitors of Tn7 peptide binding to human fibrin DD(E). P02675. FP displacement of FITC-Tn7 peptide from fibrin DD(E); 0% = median of compound wells per plate. inhibition, % at 8.3 µM. 370,000 compounds, 0.13% hits;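 active means inhibition above the mean of compounds falling within the control limits plus 3 SD of them, cut at about 14% in these data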;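 further: 0% = plate median of compound wells and 100% = 10 µM Aha-Tn7 peptide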
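System: human fibrin DD(E); quantity: Fibrin-DD(E) at 2 µM final; also added: fluorescent Tn7 probe at 0.1 µM; compound dosing: single nominal test concentration of 8.3 µM per compound; schedule: 10 min preincubation, 3 h with tracer, room temperature; detection: fluorescence polarization of the labelled Tn7 tracer; repeats: one replicate per compound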
PLCg1 inh: blocks human PLC-gamma1 enzyme activity. P19174. purified PLC-gamma1, fluorogenic substrate, fluorescence. inhibition, % at 12.2 µM. 370,000 compounds, 0.84% hits. AID 720700; in the data active means inhibition above about 9.5%
Tn6 DDE FP: inhibitors of Tn6 peptide binding to human fibrin DD(E); Fibrin DD(E) TRITC-Tn6 fluorescence polarization displacement; inhibition, % at 8.3 µM; AID 720509; P02675; 370,000 compounds, 0.21% hits;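 active means inhibition above a per-campaign cutoff: mean of compounds within control limits plus 3 SD, cut at about 15% in these data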;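 further: 0% = median of all compound wells on the plate and 100% = blocking peptide control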
PLC-beta3 inh: PLC-beta3 (human) inhibition, primary screen; Q01970; Purified PLC-beta3, fluorogenic substrate, fluorescence; inhibition, % at 12.2 µM; 370,000 compounds, 0.18% hits; AID 720704; in the data active means inhibition above about 11%;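 further: 0% = median of compound wells on plate and 100% = full blocker control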
Target sequence (Q01970 whole entry, looked up): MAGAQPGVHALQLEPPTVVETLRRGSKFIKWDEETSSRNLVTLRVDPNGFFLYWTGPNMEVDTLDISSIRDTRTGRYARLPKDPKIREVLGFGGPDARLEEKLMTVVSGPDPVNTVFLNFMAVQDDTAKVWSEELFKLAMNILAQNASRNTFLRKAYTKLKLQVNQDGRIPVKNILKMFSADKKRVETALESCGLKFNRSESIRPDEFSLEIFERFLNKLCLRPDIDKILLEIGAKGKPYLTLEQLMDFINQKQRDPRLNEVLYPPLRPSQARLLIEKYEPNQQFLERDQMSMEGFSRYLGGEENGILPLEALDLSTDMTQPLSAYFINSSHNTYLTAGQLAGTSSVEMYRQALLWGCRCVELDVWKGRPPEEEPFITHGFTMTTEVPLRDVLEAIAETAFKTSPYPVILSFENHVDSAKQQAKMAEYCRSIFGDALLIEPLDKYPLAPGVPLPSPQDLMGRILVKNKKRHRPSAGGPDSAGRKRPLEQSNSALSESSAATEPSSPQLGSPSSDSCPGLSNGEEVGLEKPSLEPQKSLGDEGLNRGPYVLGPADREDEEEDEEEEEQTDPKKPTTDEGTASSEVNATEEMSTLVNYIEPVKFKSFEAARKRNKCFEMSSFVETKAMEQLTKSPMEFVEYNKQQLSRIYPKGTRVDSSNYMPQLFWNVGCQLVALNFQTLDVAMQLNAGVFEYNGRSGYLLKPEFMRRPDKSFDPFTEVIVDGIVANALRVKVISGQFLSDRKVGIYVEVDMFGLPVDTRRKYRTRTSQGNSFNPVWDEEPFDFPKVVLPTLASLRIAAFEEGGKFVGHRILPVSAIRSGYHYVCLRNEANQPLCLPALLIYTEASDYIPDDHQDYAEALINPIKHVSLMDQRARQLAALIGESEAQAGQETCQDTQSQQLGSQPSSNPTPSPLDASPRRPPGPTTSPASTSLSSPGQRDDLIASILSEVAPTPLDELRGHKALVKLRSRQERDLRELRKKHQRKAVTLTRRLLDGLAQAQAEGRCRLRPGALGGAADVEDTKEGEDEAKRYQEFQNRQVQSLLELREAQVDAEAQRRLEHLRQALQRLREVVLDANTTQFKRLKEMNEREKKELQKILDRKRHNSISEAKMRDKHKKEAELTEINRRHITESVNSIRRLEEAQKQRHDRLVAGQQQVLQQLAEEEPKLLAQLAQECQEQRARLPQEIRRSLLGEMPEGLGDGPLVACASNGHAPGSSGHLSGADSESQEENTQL
Starred values were filed as active, the others as inactive; / = no result given.

SMILES	FID counter	Tn7 DDE FP	PLCg1 inh	Tn6 DDE FP	PLC-beta3 inh
CCOCCCNC(=O)CN1C(=O)COc2ccc(S(=O)(=O)N3CCCCCC3)cc21	-34.7	4.1	1.4	5.7	-3.0
c1ccc(Cc2ccc(OCCCNC3CCCC3)cc2)cc1	23.4	/	/	/	/
O=C(c1ccccc1)c1ccc(OCC(O)CNCc2ccc(F)cc2)cc1 (configuration not stated)	18.9	6.6	9.0	4.9	0.5
CCCCNC(=O)c1onc(CSc2nc3ccccc3[nH]2)c1C(=O)NCCCC	-26.9	6.4	4.2	-0.5	7.9
CCOc1cccc(CNc2ccc(O)cc2)c1OCc1ccc(Cl)cc1	2.5	-7.1	-41.1	15.3*	-49.1
COCCN1C(=O)CCC1(C)c1nnnn1-c1ccc2ccccc2c1 (configuration not stated)	/	-6.2	1.6	-0.8	-1.5
C=C(O[C@H]1[C@H](O)CC=C(C(=O)O)[C@@H]1O)C(=O)O	/	-3.3	1.4	-1.6	0.1
c1ccc2c(NCCCN3CCOCC3)c3ccccc3nc2c1	26.9	-1.4	-224.5	3.2	-256.1
O=[N+]([O-])c1ccc(N/N=C\c2ccccc2OCc2ccccc2)cc1	4.0	5.7	-12.9	-7.2	-20.5
Clc1ccc(-c2nc(NCCCN3CCOCC3)c3ccccc3n2)cc1	48.2*	1.9	-0.5	6.2	-8.5
CCN(CC(=O)Nc1ccc(OC)cc1)C(=O)c1oc2c(Cl)cccc2c1C	/	0.3	1.7	9.7	-5.1
CCn1c(C)nc2cc(C(=O)NNC(=S)Nc3ccc(Cl)cc3)ccc21	-8.8	-7.1	-7.5	-0.1	-15.0
C#CCOCCOCCOCCNc1nc(N2CCN(C(=O)[C@H](CCCCN)n3cc([C@@H](N)CC(C)C)nn3)CC2)nc(N2CCN(C(=O)[C@H](CCCCN)n3cc([C@@H](N)CC(C)C)nn3)CC2)n1	58.0*	/	/	/	/
COc1cc2c(cc1OC)C(c1cccs1)N(C(=O)c1cccnc1)CC2 (configuration not stated)	-27.8	0.7	9.9*	1.5	4.2
O=C(NNC(=O)c1ccccc1Br)c1ccc(Cl)cc1	3.9	0.8	-1.6	-4.2	1.0
Oc1ccc(CCNc2c3ccccc3nc3ccccc23)cc1O	39.4*	-0.1	-90.0	-5.2	-116.6
Cc1ccc(-c2nc(NCCN3CCOCC3)c3ccccc3n2)cc1	45.9*	-1.0	1.8	0.8	-7.8
Cc1cc(NCCN2CCOCC2)c2ccc3ccccc3c2n1	47.2*	4.0	1.8	-5.5	2.9
Cc1oc2ccc(OC(C(=O)O)c3ccccc3)cc2c1C(=O)O (configuration not stated)	-3.1	-3.4	9.9*	-0.9	6.0
CCC(C)(C)c1ccc(OCCCC[n+]2ccc(C)cc2)c(C(C)(C)CC)c1	45.7*	1.1	-0.2	-1.3	-5.9
Cc1cccc(C)c1-n1nnnc1C(c1ccccc1OC(F)(F)F)N1CCN(C/C=C/c2ccccc2)CC1 (configuration not stated)	/	-2.1	12.1*	-6.4	7.8
CC(=O)Nc1ccc(S(=O)(=O)N/N=C/c2cccnc2)cc1	0.7	-1.1	0.5	-3.5	-7.9
c1ccc(-c2ccc(OCCCNC3CCCC3)cc2)cc1	41.0*	4.5	3.5	-5.5	2.4
CCOc1ccc(N(C(C)C(=O)N/N=C(\C)C(C)(C)C)S(C)(=O)=O)cc1 (configuration not stated)	-21.5	-2.7	-2.3	3.5	-0.2
Cn1c(CNc2cccc(Cl)c2)nnc1SCC(=O)OC1CCCCC1	-34.6	2.0	-1.2	7.7	-3.7
SMILES	FID counter	Tn7 DDE FP	PLCg1 inh	Tn6 DDE FP	PLC-beta3 inh
COc1ccc(Oc2cccc(Cl)c2CNC(=O)CCC(=O)O)cc1	-17.1	1.5	3.5	3.9	-5.6
CN(C)CCCNc1nc(-c2ccccc2)nc2ccccc12	57.9*	-7.7	-1.2	2.4	-3.5
COc1ccc(CN=Cc2c(O)[nH]c3ccccc23)cc1	-11.4	-6.8	10.0*	1.4	5.1
c1ccc(-n2cc(CN3CCCC(CN4CCCC4)C3)c(-c3ccc4c(c3)OCO4)n2)cc1 (configuration not stated)	40.5*	0.1	1.4	4.1	-0.1
CCOC(=O)NCc1ccc2c(c1)cc(C)n2C	-11.6	-3.9	-21.8	10.2	-25.5
c1csc(-c2nc(NCCCN3CCOCC3)c3ccccc3n2)c1	61.3*	3.6	-17.3	6.1	-36.2
C#CCOCCOCCOCCNc1nc(N2CCN(C(=O)[C@H](Cc3ccc(O)cc3)n3cc([C@@H](N)CC(C)C)nn3)CC2)nc(N2CCN(C(=O)[C@H](Cc3ccc(O)cc3)n3cc([C@@H](N)CC(C)C)nn3)CC2)n1	56.8*	/	/	/	/
O=C1c2ccccc2C(=O)N1c1cccc2cccnc12	2.8	-4.0	3.4	-1.3	-4.8
Clc1cccc(-c2nc(NCCCN3CCOCC3)c3ccccc3n2)c1	37.4*	8.1	-4.0	3.5	-7.6
C#CCOCCOCCOCCNc1nc(N2CCN(C(=O)C(Cc3ccc(O)cc3)n3cc(C(N)C(C)CC)nn3)CC2)nc(N2CCN(C(=O)C(Cc3ccc(O)cc3)n3cc(C(N)C(C)CC)nn3)CC2)n1 (configuration not stated)	39.6*	-4.0	-0.3	5.0	3.4
Cc1ccc(NC(=S)c2ccc3ccccc3n2)c(C)c1	-7.6	-0.6	3.5	-1.7	-4.5
c1csc(C2Nc3cccc4cccc(c34)N2)c1	4.4	3.5	-17.0	-5.1	-22.6
COc1ccc(C(=O)C(CCC(CNC(C)(C)C)C(=O)c2ccc(OC)cc2)CNC(C)(C)C)cc1 (configuration not stated)	42.9*	2.5	0.4	4.8	0.3
COC(=O)c1ccc(Oc2nc(NC(C)C)nc(N(C)C)n2)cc1	-0.9	3.6	3.5	-1.2	14.7*
CCOC(=O)N1CCN(C(=O)C[C@H]2C(=O)N(Cc3ccc(OC)cc3)C3=CCCCC[C@@]32C(=O)OC)CC1	/	-8.8	-1.6	6.5	-3.2
C#CCOCCOCCOCCNc1nc(N2CCN(C(=O)[C@H](CCCCN)n3cc([C@@H](N)C(C)CC)nn3)CC2)nc(N2CCN(C(=O)[C@H](Cc3ccc(O)cc3)n3cc([C@@H](N)CC(C)C)nn3)CC2)n1 (some centres not stated)	49.1*	5.0	5.1	-2.4	5.2
CC1NC(=O)c2cccnc2-n2c1nc1cc(F)ccc1c2=O (configuration not stated)	/	-11.5	0.5	2.7	3.0
Cc1onc(-c2c(Cl)cccc2Cl)c1C(=O)Nn1cnnc1	3.8	-8.1	0.2	-4.5	0.1
CCn1c(SCc2ccc(OC)c(F)c2)nc2ccccc2c1=O	-24.4	7.7	-0.6	0.7	-7.8
C#CCOCCOCCOCCNc1nc(N2CCOCC2)nc(N2CCN(C(=O)[C@H]([C@@H](C)CC)n3cc(CCCN=C(N)N)nn3)CC2)n1	4.7	-1.2	10.0*	-1.2	2.0
